Reference: ChEMBL document CHEMBL4138315, “Synthesis and Evaluation of a Novel Bivalent Selective Antagonist for the Mu-Delta Opioid Receptor Heterodimer that Reduces Morphine Withdrawal in Mice” (J Med Chem, 2018)
Calls of active or inactive are those of the source. No cut-off for these calls is given here. Where a SMILES comes first, the peptide text is derived from it. [ ]: non-standard residue; d: D form. ξ: configuration not given here. d2Nal = N[C@H](Cc1ccc2ccccc2c1)C(=O)O; ξTic = O=C(O)C1Cc2ccccc2CN1

Columns and labels:
[1] = target: T1, Delta-type opioid receptor (Homo sapiens, UniProt P41143); test: Antagonist activity at human DOR expressed in CHO cell membranes assessed as inhibition of CYM51010-induced [35S]-GTPgammaS binding preincubated for 5 mins followed by CYM51010 and [35S]-GTPgammaS addition measured after 80 mins; type: functional
In short: (§1)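 Membranes from CHO cells stably expressing human opioid receptor (N-terminal tagged) were preincubated 5 min with antagonist concentration curves, then given 1 µM CYM51010 and 0.1 nM 35S-GTPγS; 30°C, 80 min, GF/B filtration, scintillation counting. Normalized to CYM51010 alone (100%) and vehicle (0%). Fits: 1-site for MOR/DOR (IC50), 2-site for MDOR (IC50HIGH). N = 3-4, duplicate, mean ± SEM.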

[2] = target: T1, Delta-type opioid receptor; test: Displacement of [3H]-diprenorphine from human DOR expressed in CHO cell membranes after 80 mins by scintillation counting analysis
In short: (§2)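 Competition binding on MOR-, DOR- or MDOR-CHO membranes used a fixed 3H-diprenorphine level against competitor concentration curves; 30°C, 80 min, GF/B filtration, scintillation counting. Nonspecific binding defined with 500 nM each DMT-Tic-Ala-OH and CTAP. Ki was derived from IC50 and the 3H-diprenorphine KD in each line; MDOR data fitted with a 2-site model. N = 3-4, mean ± SEM.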

[3] = target: T2, Mu-type opioid receptor (Homo sapiens, UniProt P35372); test: Antagonist activity at human MOR expressed in CHO cell membranes assessed as inhibition of CYM51010-induced [35S]-GTPgammaS binding preincubated for 5 mins followed by CYM51010 and [35S]-GTPgammaS addition measured after 80 mins; type: functional; in short: as §1
[4] = target: T2, Mu-type opioid receptor; test: Displacement of [3H]-diprenorphine from human MOR expressed in CHO cell membranes after 80 mins by scintillation counting analysis; in short: as §2
[5] = target: T3, Opioid receptors; mu & delta (Homo sapiens, UniProt P41143+P35372); test: (§3) Antagonist activity at human mu-delta opioid receptor heterodimer expressed in CHO cell membranes assessed as inhibition of CYM51010-induced [35S]-GTPgammaS binding at high site fraction preincubated for 5 mins followed by CYM51010 and [35S]-GTPgammaS addition measured after 80 mins relative to control; type: functional
In short: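 35S-GTPγS coupling in MDOR-CHO membranes: 5 min antagonist pre-incubation, then 1 µM CYM51010 plus 0.1 nM 35S-GTPγS, 30°C for 80 min, filtration and scintillation read. A 3-variable 2-site antagonist fit gave FHIGH, the fraction of the high-potency site. N = 3-4 independent experiments.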

[6] = target: T3, Opioid receptors; mu & delta; test: Displacement of [3H]-diprenorphine from human mu-delta opioid receptor heterodimer expressed in CHO cell membranes at high site fraction after 80 mins by scintillation counting analysis relative to control
[7] = species on record: Homo sapiens; test: Selectivity ratio of IC50H for human mu-delta opioid receptor heterodimer expressed in CHO cell membranes to IC50 for human DOR expressed in CHO cell membranes; type: cell-based
[8] = target: T3, Opioid receptors; mu & delta; test: Antagonist activity at human mu-delta opioid receptor heterodimer expressed in CHO cell membranes assessed as inhibition of CYM51010-induced [35S]-GTPgammaS binding at high site fraction preincubated for 5 mins followed by CYM51010 and [35S]-GTPgammaS addition measured after 80 mins; type: functional; in short: as §1
[9] = species on record: Homo sapiens; test: Selectivity ratio of KiH for human mu-delta opioid receptor heterodimer expressed in CHO cell membranes to Ki for human DOR expressed in CHO cell membranes; type: cell-based
[10] = target: T3, Opioid receptors; mu & delta; test: Displacement of [3H]-diprenorphine from human mu-delta opioid receptor expressed in CHO cell membranes after 80 mins by scintillation counting analysis; in short: as §2
[11] = species on record: Mus musculus; test: Antinociceptive activity in CD1 mouse assessed as reduction in CYM51010-induced nociception at 10 nmol pretreated for 5 mins followed by CYM51010 injection measured up to 2 hrs by tail flick assay; type: functional, organism-based
[12] = target: Kappa-type opioid receptor (Homo sapiens) (UniProt P41145); test: Antagonist activity at human KOR expressed in CHO cell membranes assessed as inhibition of U50488-induced [35S]-GTPgammaS binding preincubated for 5 mins followed by U50488 and [35S]-GTPgammaS addition measured after 80 mins; type: functional
In short: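 KOR-CHO membranes (human receptor, N-terminal tag), antagonist concentration curve preincubated 5 min, then 1 µM U50,488 plus 0.1 nM 35S-GTPγS added. Incubated 30°C, 80 min; filtration and scintillation counting. Vehicle 0.1% DMSO in assay buffer with 0.1% BSA. Normalized to agonist alone (100%) and vehicle (0%). One-site curve fit; N = 3 independent experiments in duplicate.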

[13] = target: T3, Opioid receptors; mu & delta; test: Antagonist activity at human mu-delta opioid receptor heterodimer expressed in CHO cell membranes assessed as inhibition of DAMGO-induced [35S]-GTPgammaS binding preincubated for 5 mins followed by DAMGO and [35S]-GTPgammaS addition measured after 80 mins; type: functional
In short: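 MDOR-CHO membranes were preincubated 5 min with antagonist concentration curve, then 1 µM DAMGO and 0.1 nM 35S-GTPγS were added. Incubated 30°C, 80 min; filter harvest, scintillation counting. Normalized to agonist alone and vehicle. N = 3 independent experiments in duplicate.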

[14] = target: T3, Opioid receptors; mu & delta; test: as §3, with “fraction at 100 uM” for “fraction”; type: functional

T3 sequence (P35372 whole entry, looked up): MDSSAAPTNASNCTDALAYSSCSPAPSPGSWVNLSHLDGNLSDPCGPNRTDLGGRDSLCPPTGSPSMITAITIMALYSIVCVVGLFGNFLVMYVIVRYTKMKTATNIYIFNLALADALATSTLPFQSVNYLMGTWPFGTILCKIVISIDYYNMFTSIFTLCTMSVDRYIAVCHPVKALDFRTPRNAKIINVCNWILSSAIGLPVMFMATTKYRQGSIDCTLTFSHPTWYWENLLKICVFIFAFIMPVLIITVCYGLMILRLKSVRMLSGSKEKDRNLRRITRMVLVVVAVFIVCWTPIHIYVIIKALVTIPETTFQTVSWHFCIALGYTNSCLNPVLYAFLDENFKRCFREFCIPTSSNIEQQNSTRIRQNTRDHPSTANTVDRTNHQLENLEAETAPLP
T3 sequence (P41143 whole entry, looked up): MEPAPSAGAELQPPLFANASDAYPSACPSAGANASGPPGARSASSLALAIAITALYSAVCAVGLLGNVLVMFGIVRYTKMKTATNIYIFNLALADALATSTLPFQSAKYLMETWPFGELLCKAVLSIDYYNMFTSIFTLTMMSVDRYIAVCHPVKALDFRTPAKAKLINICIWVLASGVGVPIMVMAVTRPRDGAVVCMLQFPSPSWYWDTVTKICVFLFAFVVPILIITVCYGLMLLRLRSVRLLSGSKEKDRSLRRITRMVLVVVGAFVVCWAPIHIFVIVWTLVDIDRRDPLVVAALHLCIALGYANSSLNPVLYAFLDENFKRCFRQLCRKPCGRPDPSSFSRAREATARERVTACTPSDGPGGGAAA
T2 sequence (P35372 whole entry): as the sequence (P35372 whole entry, looked up) above
T1 sequence (P41143 whole entry): as the sequence (P41143 whole entry, looked up) above
Sequence of Kappa-type opioid receptor (Homo sapiens) (P41145 whole entry): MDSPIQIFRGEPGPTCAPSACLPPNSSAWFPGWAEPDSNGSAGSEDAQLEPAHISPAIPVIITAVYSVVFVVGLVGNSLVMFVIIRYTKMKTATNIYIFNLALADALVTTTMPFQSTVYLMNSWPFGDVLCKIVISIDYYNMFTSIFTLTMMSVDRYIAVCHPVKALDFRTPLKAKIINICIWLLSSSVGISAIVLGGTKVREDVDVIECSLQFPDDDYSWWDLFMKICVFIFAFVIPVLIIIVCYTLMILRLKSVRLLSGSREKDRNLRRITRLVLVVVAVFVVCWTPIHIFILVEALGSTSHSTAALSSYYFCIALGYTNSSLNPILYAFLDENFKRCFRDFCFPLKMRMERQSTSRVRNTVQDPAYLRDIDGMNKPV

IC50 ([1]; cho) | IC50 ([3]; cho) | Ki ([4]; cho) | Imax [6] | KiH [10] | SMILES | Ki ([2]; cho) | Imax [5] | Ratio IC50 [7] | IC50H [8] | Ratio Ki [9] | also measured
58 nM | > 1000 nM | > 1000 nM | – | – | N[C@@H](Cc1ccc(O)cc1)C(=O)N1Cc2ccccc2C[C@H]1C(=O)NCC(=O)NCCCCC(=O)N[C@@H](CCCCNC(=O)CNC(=O)[C@@H](Cc1cccc2ccccc12)NC(=O)[C@H](Cc1ccccc1)NC(=O)[C@@H]1CCCN1C(=O)[C@@H](N)Cc1ccc(O)cc1)C(=O)O | 120 nM | – | – | – | – | –
– | – | – | 12% | 2 nM | N[C@@H](Cc1ccc(O)cc1)C(=O)N1Cc2ccccc2C[C@@H]1C(=O)NCC(=O)NCCCCC(=O)N[C@H](CCCCNC(=O)CNC(=O)[C@@H](Cc1cccc2ccccc12)NC(=O)[C@H](Cc1ccccc1)NC(=O)[C@@H]1CCCN1C(=O)[C@@H](N)Cc1ccc(O)cc1)C(=O)O | – | 39% | 28 | 2.1 nM | 58 | –
– | – | – | – | – | NCCCC[C@@H](NC(=O)CCCNC(=O)CNC(=O)[C@H]1Cc2ccccc2CN1C(=O)[C@@H](N)Cc1ccc(O)cc1)C(=O)O | – | 28% | – | 170 nM | – | –
100 nM | > 1000 nM | > 1000 nM | – | – | N[C@@H](Cc1ccc(O)cc1)C(=O)N1Cc2ccccc2C[C@H]1C(=O)NCC(=O)NCCC(=O)NCCCCCC(=O)N[C@@H](CCCCNC(=O)CCCCCNC(=O)CNC(=O)[C@@H](Cc1cccc2ccccc12)NC(=O)[C@H](Cc1ccccc1)NC(=O)[C@@H]1CCCN1C(=O)[C@@H](N)Cc1ccc(O)cc1)C(=O)O | 290 nM | – | – | – | – | –
– | – | – | 15% | 8.1 nM | N[C@@H](Cc1ccc(O)cc1)C(=O)N1Cc2ccccc2C[C@@H]1C(=O)NCC(=O)NCCC(=O)NCCCCCC(=O)N[C@H](CCCCNC(=O)CCCCCNC(=O)CNC(=O)[C@@H](Cc1cccc2ccccc12)NC(=O)[C@H](Cc1ccccc1)NC(=O)[C@@H]1CCCN1C(=O)[C@@H](N)Cc1ccc(O)cc1)C(=O)O | – | 41% | 5 | 20 nM | 35 | –
– | – | – | – | – | N[C@@H](Cc1ccc(O)cc1)C(=O)N1Cc2ccccc2CC1C(=O)O (stereo partly specified) (H-Tyr-[ξTic]-OH) | – | 44% | – | 250 nM | – | Activity [11]: inactive; inhibition [12]: inactive; IC50 [1]: 100 nM; Ki [2]: 230 nM; IC50 [13]: 36.9 nM
68 nM | > 1000 nM | > 1000 nM | – | – | N[C@@H](Cc1ccc(O)cc1)C(=O)N1Cc2ccccc2C[C@H]1C(=O)NCC(=O)NCCCC(=O)N[C@@H](CCCCNC(=O)CCNC(=O)CNC(=O)[C@@H](Cc1cccc2ccccc12)NC(=O)[C@H](Cc1ccccc1)NC(=O)[C@@H]1CCCN1C(=O)[C@@H](N)Cc1ccc(O)cc1)C(=O)O | 98 nM | – | – | – | – | –
– | – | – | 9% | 1.3 nM | N[C@@H](Cc1ccc(O)cc1)C(=O)N1Cc2ccccc2C[C@@H]1C(=O)NCC(=O)NCCCC(=O)N[C@H](CCCCNC(=O)CCNC(=O)CNC(=O)[C@@H](Cc1cccc2ccccc12)NC(=O)[C@H](Cc1ccccc1)NC(=O)[C@@H]1CCCN1C(=O)[C@@H](N)Cc1ccc(O)cc1)C(=O)O | – | 43% | 43 | 1.6 nM | 78 | –
– | – | – | – | – | NCCCC[C@H](NC(=O)CCCNC(=O)CNC(=O)[C@@H]1Cc2ccccc2CN1C(=O)[C@@H](N)Cc1ccc(O)cc1)C(=O)O | 250 nM | – | – | – | – | –
– | – | – | – | – | NC(=O)[C@@H](Cc1ccc2ccccc2c1)NC(=O)[C@H](Cc1ccccc1)NC(=O)[C@@H]1CCCN1C(=O)[C@@H](N)Cc1ccc(O)cc1 (H-YPF[d2Nal]-NH2) | – | – | – | > 1000 nM | – | inhibition [12]: inactive; IC50 [3]: > 1000 nM; Imax [14]: 0.43%; Ki [4]: > 1000 nM; IC50 [13]: >= 3333 nM

SMILES | IC50 ([1]; cho) | IC50 ([3]; cho) | Ki ([4]; cho) | Imax [6] | KiH [10] | Ki ([2]; cho) | Imax [5] | Ratio IC50 [7] | IC50H [8] | Ratio Ki [9] | also measured
N[C@@H](Cc1ccc(O)cc1)C(=O)N1Cc2ccccc2C[C@H]1C(=O)NCC(=O)NCC(=O)NCCCCCC(=O)NCCC(=O)N[C@@H](CCCCNC(=O)CCNC(=O)CCCCCNC(=O)CCNC(=O)CNC(=O)[C@@H](Cc1cccc2ccccc12)NC(=O)[C@H](Cc1ccccc1)NC(=O)[C@@H]1CCCN1C(=O)[C@@H](N)Cc1ccc(O)cc1)C(=O)O | 94 nM | > 1000 nM | > 1000 nM | – | – | 230 nM | – | – | – | – | –
N[C@@H](Cc1ccc(O)cc1)C(=O)N1Cc2ccccc2C[C@H]1C(=O)NCC(=O)NCC(=O)N[C@@H](CCCCNC(=O)CNC(=O)[C@@H](Cc1cccc2ccccc12)NC(=O)[C@H](Cc1ccccc1)NC(=O)[C@@H]1CCCN1C(=O)[C@@H](N)Cc1ccc(O)cc1)C(=O)O | 58 nM | > 1000 nM | > 1000 nM | – | – | 270 nM | – | – | – | – | –
N[C@@H](Cc1ccc(O)cc1)C(=O)N1Cc2ccccc2C[C@@H]1C(=O)NCC(=O)NCC(=O)NCCCCCC(=O)NCCC(=O)N[C@H](CCCCNC(=O)CCNC(=O)CCCCCNC(=O)CCNC(=O)CNC(=O)[C@@H](Cc1cccc2ccccc12)NC(=O)[C@H](Cc1ccccc1)NC(=O)[C@@H]1CCCN1C(=O)[C@@H](N)Cc1ccc(O)cc1)C(=O)O | – | – | – | 12% | 16 nM | – | 37% | 2 | 48 nM | 15 | –
N[C@@H](Cc1ccc(O)cc1)C(=O)N1Cc2ccccc2C[C@@H]1C(=O)NCC(=O)NCC(=O)N[C@H](CCCCNC(=O)CNC(=O)[C@@H](Cc1cccc2ccccc12)NC(=O)[C@H](Cc1ccccc1)NC(=O)[C@@H]1CCCN1C(=O)[C@@H](N)Cc1ccc(O)cc1)C(=O)O | – | – | – | 12% | 2.5 nM | – | 43% | 17 | 3.4 nM | 110 | –
